Measured values taken from ChEMBL document CHEMBL2057137, “Lead optimization studies on FimH antagonists: discovery of potent and orally bioavailable ortho-substituted biphenyl mannosides” (J Med Chem, 2012).

Experiments:
Escherichia coli [1] = assay: Binding affinity to […] Escherichia coli FimH-lectine domain assessed as melting temperature at 100 uM by differential scanning fluorometric assay
Outline: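 Untagged FimH lectin domain (residues 1–158 of UPEC J96 FimH), 5 µg in a 50 µl reaction of HBS (20mM HEPES pH 7.5, 150mM NaCl). Compound at 100µM final, diluted from DMSO stocks, with SYPRO Orange at 5X final. Controls were FimH alone plus 0.2% DMSO. Melt curve ran from 20–90°C in 0.5 °C steps of 15 s each, with fluorescence read on the HEX channel.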

Escherichia coli [2] = assay: Inhibition of Escherichia coli FimH-mediated hemagglutinination of human red blood cells assessed as drug level required for > 90% inhibition of hemagglutinination after 30 mins by hemagglutinination inhibition assay
[3] = Effective permeability of the compound by PAMPA assay; type: ADME; parameters: unit not given here
Escherichia coli [4] = assay: Antibacterial activity against Escherichia coli K-12 ATCC 25404 assessed as inhibition of biofilm formation after 2 hrs by confocal laser microscopic analysis; type: functional, organism-based; conditions: for IC50: Escherichia coli, K-12 ATCC 25404, 2 h
Mus musculus [5] = assay: Ratio of drug uptake in mouse urine to plasma at 50 mg/kg, po measured after 6 hrs; conditions: in vivo
[6] = Binding affinity to biotinylated Escherichia coli FimH-lectin domain after 30 mins by biolayer interferometry method
Outline: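 FimH lectin domain biotinylated 1:1, loaded at 50μg/ml in HBS (20mM HEPES pH 7.5, 150mM NaCl) onto streptavidin tips, biocytin-blocked. Compound applied as 7 twofold dilutions in HBS for 10 min association, then 30 min dissociation, 30°C with shaking. Referenced to biocytin-blocked pins for drift and nonspecific binding. Kd from global kinetic fitting.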

[7] = Drug level in mouse urine at 50 mg/kg, po measured after 6 hrs; type: ADME, organism-based; parameters: dose 50 mg/kg, route oral; conditions: read-out: Drug uptake
Outline: (§1)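 Oral dosing in mice at 50 mg/kg. Plasma and urine sampled at 30 min and 1, 2, 3, 4, 6 h after dosing. Compound quantified by LC-MS/MS in selected reaction monitoring mode.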

[8] = Plasma concentration in mouse at 50 mg/kg, po measured after 6 hrs; type: ADME, organism-based; parameters: dose 50 mg/kg, route oral; outline: as §1
[9] = Drug metabolism in mouse urine assessed as formation of phenolic biphenyl metabolite at 10 to 200 mg/kg, po; type: ADME, organism-based; parameters: dose 10-200 mg/kg, route oral; conditions: in vivo
Outline: (§2)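 Oral dosing in mice. Urine and plasma compound levels quantified by LC-MS/MS in selected reaction monitoring mode. The phenolic biphenyl hydrolysis product (R group) in urine was monitored at transition 285/254.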

Mus musculus [10] = assay: Stability in mouse urinary tract infection model assessed as hydrolysis of glycosidic bond at 10 to 200 mg/kg, po; type: ADME, organism-based, Urine; parameters: dose 10-200 mg/kg, route oral; conditions: in vivo; outline: as §2
[11] = Drug level in mouse urine at 100 mg/kg, po measured after 6 hrs; type: ADME, organism-based; parameters: dose 100 mg/kg, route oral; conditions: read-out: Drug uptake; outline: as §2
[12] = Plasma concentration in mouse at 100 mg/kg, po measured after 6 hrs; type: ADME, organism-based; parameters: dose 100 mg/kg, route oral; outline: as §2

Row | SMILES | Tm (Escherichia coli [1]) | EC>90 (Escherichia coli [2]) | Kd [6] | other results
1 | CNC(=O)c1cc(C(=O)NC)cc(-c2ccc(O[C@H]3O[C@H](CO)[C@@H](O)[C@H](O)[C@@H]3O)c(C)c2)c1 | 75.8 °C | 0.016 µM |  | log Pe [3]: -8.46; IC50 (Escherichia coli [4]): 73 nM; Ratio (Mus musculus [5]): 10
2 | COC(=O)c1ccc(-c2ccc(O[C@H]3O[C@H](CO)[C@@H](O)[C@H](O)[C@@H]3O)cc2)cc1 |  |  | 3.99 nM | 
3 | CNC(=O)c1cccc(-c2ccc(O[C@H]3O[C@H](CO)[C@@H](O)[C@H](O)[C@@H]3O)c(C(F)(F)F)c2)c1 | 72.3 °C | 0.03 µM |  | IC50 (Escherichia coli [4]): 130 nM; Ratio (Mus musculus [5]): 10
4 | O=C(O)c1cc(C(=O)O)cc(-c2ccc(O[C@H]3O[C@H](CO)[C@@H](O)[C@H](O)[C@@H]3O)cc2)c1 | 72.4 °C |  | 14.5 nM | 
5 | CC(=O)Nc1cccc(-c2ccc(O[C@H]3O[C@H](CO)[C@@H](O)[C@H](O)[C@@H]3O)cc2)c1 | 72.3 °C |  | 1.14 nM | 
6 | COC(=O)c1cccc(-c2ccc(O[C@H]3O[C@H](CO)[C@@H](O)[C@H](O)[C@@H]3O)cc2C(=O)OC)c1 |  | 1 µM |  | log Pe [3]: -4.08
7 | CNC(=O)c1cc(C(=O)NC)cc(-c2ccc(O[C@H]3O[C@H](CO)[C@@H](O)[C@H](O)[C@@H]3O)c(C(F)(F)F)c2)c1 | 76.2 °C | 0.008 µM |  | log Pe [3]: -6.27; concentration at 6 h [7]: 890 nM; IC50 (Escherichia coli [4]): 43 nM; Ratio (Mus musculus [5]): 10; concentration at 6 h [8]: 40 nM
8 | COC(=O)c1cccc(-c2ccc(O[C@H]3O[C@H](CO)[C@@H](O)[C@H](O)[C@@H]3O)c(F)c2)c1 |  | 0.75 µM |  | 
9 | CNC(=O)c1cc(C(=O)NC)cc(-c2ccc(O[C@H]3O[C@H](CO)[C@@H](O)[C@H](O)[C@@H]3O)cc2)c1 | 74.4 °C |  | 0.14 nM | Drug metabolism [9]: Active; log Pe [3]: -4.51; Stability (Mus musculus [10]): Unstable; MED (Escherichia coli [4]): 0.74 µM; IC50 (Escherichia coli [4]): 740 nM; concentration at 6 h [11]: 4850 nM; Ratio (Mus musculus [5]): 10; concentration at 6 h [12]: 10 nM
10 | COC(=O)c1cccc(-c2ccc(O[C@H]3O[C@H](CO)[C@@H](O)[C@H](O)[C@@H]3O)c(Cl)c2)c1 |  | 0.03 µM |  | log Pe [3]: -4.29; IC50 (Escherichia coli [4]): 260 nM
11 | OC[C@H]1O[C@H](Oc2ccccc2)[C@@H](O)[C@@H](O)[C@@H]1O | 68.9 °C | 30 µM |  | 
12 | O=C(Nc1ccncc1)c1cccc(-c2ccc(O[C@H]3O[C@H](CO)[C@@H](O)[C@H](O)[C@@H]3O)cc2)c1 |  | 0.25 µM |  | 
13 | COC(=O)c1cccc(-c2ccc(O[C@H]3O[C@H](CO)[C@@H](O)[C@H](O)[C@@H]3O)c(C(F)(F)F)c2)c1 |  | 0.03 µM |  | log Pe [3]: -3.91; IC50 (Escherichia coli [4]): 170 nM
14 | COC(=O)c1cc(O[C@H]2O[C@H](CO)[C@@H](O)[C@H](O)[C@@H]2O)cc(C(=O)OC)c1 | 73.2 °C |  | 3.45 nM | 
15 | CNS(=O)(=O)c1cccc(-c2ccc(O[C@H]3O[C@H](CO)[C@@H](O)[C@H](O)[C@@H]3O)cc2)c1 | 72 °C |  | 0.49 nM | 
16 | O=C(NCCO)c1cccc(-c2ccc(O[C@H]3O[C@H](CO)[C@@H](O)[C@H](O)[C@@H]3O)cc2)c1 |  | 0.5 µM |  | 
17 | O=C(c1cccc(-c2ccc(O[C@H]3O[C@H](CO)[C@@H](O)[C@H](O)[C@@H]3O)cc2)c1)N1CCNCC1 |  | 4 µM |  | 
18 | NC(=O)Nc1csc(-c2ccc(O[C@H]3O[C@H](CO)[C@@H](O)[C@H](O)[C@@H]3O)cc2)c1 |  | 1 µM |  | 
19 | O=C(Nc1cccnc1)c1cccc(-c2ccc(O[C@H]3O[C@H](CO)[C@@H](O)[C@H](O)[C@@H]3O)cc2)c1 | 72.5 °C | 0.37 µM |  | 
20 | OCc1cccc(-c2ccc(O[C@H]3O[C@H](CO)[C@@H](O)[C@H](O)[C@@H]3O)cc2)c1 | 71.2 °C |  | 2.61 nM | 
21 | OC[C@H]1O[C@H](OCc2ccccc2)[C@@H](O)[C@@H](O)[C@@H]1O |  |  | 43.7 nM | 
22 | OC[C@H]1O[C@H](Oc2ccc(-c3cccc(C(F)(F)F)c3)cc2)[C@@H](O)[C@@H](O)[C@@H]1O | 68.3 °C |  | 1.56 nM | 
23 | CN1CCN(C(=O)c2cccc(-c3ccc(O[C@H]4O[C@H](CO)[C@@H](O)[C@H](O)[C@@H]4O)cc3)c2)CC1 |  | 4 µM |  | 
24 | COC(=O)c1cccc(O[C@H]2O[C@H](CO)[C@@H](O)[C@H](O)[C@@H]2O)c1 | 70.8 °C |  |  | 

Row | SMILES | Tm (Escherichia coli [1]) | EC>90 (Escherichia coli [2]) | Kd [6] | other results
25 | OC[C@H]1O[C@H](Oc2ccc(-c3ccc4ccncc4c3)cc2)[C@@H](O)[C@@H](O)[C@@H]1O |  | 0.75 µM |  | 
26 | CNC(=O)c1cccc(-c2ccc(O[C@H]3O[C@H](CO)[C@@H](O)[C@H](O)[C@@H]3O)c(C)c2)c1 | 74.5 °C | 0.06 µM |  | log Pe [3]: -3.89; concentration at 6 h [7]: 4370 nM; IC50 (Escherichia coli [4]): 160 nM; Ratio (Mus musculus [5]): 10; concentration at 6 h [8]: 100 nM
27 | NCCNC(=O)c1cccc(-c2ccc(O[C@H]3O[C@H](CO)[C@@H](O)[C@H](O)[C@@H]3O)cc2)c1 |  | 3 µM |  | 
28 | COc1cccc(-c2ccc(O[C@H]3O[C@H](CO)[C@@H](O)[C@H](O)[C@@H]3O)cc2)c1 | 71.8 °C |  | 1.25 nM | 
29 | COC(=O)c1csc(-c2ccc(O[C@H]3O[C@H](CO)[C@@H](O)[C@H](O)[C@@H]3O)cc2)c1 |  | 2 µM |  | 
30 | O=c1[nH]ccc2ccc(-c3ccc(O[C@H]4O[C@H](CO)[C@@H](O)[C@H](O)[C@@H]4O)cc3)cc12 |  | 0.1 µM |  | 
31 | OC[C@H]1O[C@H](Oc2ccc(-c3ccc4ncncc4c3)cc2)[C@@H](O)[C@@H](O)[C@@H]1O |  | 0.38 µM |  | 
32 | CNC(=O)c1cccc(-c2ccc(O[C@H]3O[C@H](CO)[C@@H](O)[C@H](O)[C@@H]3O)cc2)c1 | 73.4 °C | 0.5 µM |  | IC50 (Escherichia coli [4]): 1350 nM
33 | COC(=O)c1sc(-c2ccc(O[C@H]3O[C@H](CO)[C@@H](O)[C@H](O)[C@@H]3O)cc2)cc1NC(N)=O |  | 0.02 µM |  | 
34 | NC(=O)c1cccc(-c2ccc(O[C@H]3O[C@H](CO)[C@@H](O)[C@H](O)[C@@H]3O)cc2)c1 | 71.7 °C |  | 1 nM | 
35 | O=C(O)c1cccc(-c2ccc(O[C@H]3O[C@H](CO)[C@@H](O)[C@H](O)[C@@H]3O)cc2)c1 | 70.9 °C |  | 2.21 nM | 
36 | COC(=O)c1ccc(-c2ccc(O[C@H]3O[C@H](CO)[C@@H](O)[C@H](O)[C@@H]3O)cc2)s1 |  | 1 µM |  | 
37 | OC[C@H]1O[C@H](Oc2ccc(-c3cccc4cnccc34)cc2)[C@@H](O)[C@@H](O)[C@@H]1O |  | 0.25 µM |  | 
38 | OC[C@H]1O[C@H](Oc2ccc(-c3ccccc3)cc2)[C@@H](O)[C@@H](O)[C@@H]1O | 71.2 °C |  | 3 nM | 
39 | CNC(=O)c1cccc(-c2ccc(O[C@H]3O[C@H](CO)[C@@H](O)[C@H](O)[C@@H]3O)c(Cl)c2)c1 |  | 0.12 µM |  | IC50 (Escherichia coli [4]): 520 nM; Ratio (Mus musculus [5]): 10
40 | COc1ccccc1-c1ccc(O[C@H]2O[C@H](CO)[C@@H](O)[C@H](O)[C@@H]2O)cc1 | 70.7 °C |  |  | 
41 | CS(=O)(=O)Nc1cccc(-c2ccc(O[C@H]3O[C@H](CO)[C@@H](O)[C@H](O)[C@@H]3O)cc2)c1 | 70.9 °C |  | 2 nM | 
42 | COC(=O)c1cc(-c2ccc(O[C@H]3O[C@H](CO)[C@@H](O)[C@H](O)[C@@H]3O)cc2)ccn1 | 73.7 °C | 0.5 µM |  | 
43 | OC[C@H]1O[C@H](Oc2ccc3ccccc3c2)[C@@H](O)[C@@H](O)[C@@H]1O | 70.8 °C |  | 2.72 nM | 
44 | COC(=O)c1cccc(-c2ccc(O[C@H]3O[C@H](CO)[C@@H](O)[C@H](O)[C@@H]3O)c(OC)c2)c1 |  | 0.19 µM |  | IC50 (Escherichia coli [4]): 890 nM
45 | COC(=O)c1cncc(-c2ccc(O[C@H]3O[C@H](CO)[C@@H](O)[C@H](O)[C@@H]3O)cc2)c1 |  | 0.19 µM |  | 
46 | COC(=O)c1cccc(-c2ccc(O[C@H]3O[C@H](CO)[C@@H](O)[C@H](O)[C@@H]3O)cc2)c1 | 73.4 °C |  | 0.08 nM | log Pe [3]: -5.42; IC50 (Escherichia coli [4]): 940 nM
47 | COC(=O)c1cccc(-c2ccc(O[C@H]3O[C@H](CO)[C@@H](O)[C@H](O)[C@@H]3O)c(C)c2)c1 |  | 0.12 µM |  | IC50 (Escherichia coli [4]): 330 nM
48 | COC(=O)c1cc(C(=O)OC)cc(-c2ccc(O[C@H]3O[C@H](CO)[C@@H](O)[C@H](O)[C@@H]3O)cc2)c1 | 72.5 °C |  |  | 
